# Experimental data from different studies.
# Target: Serine/threonine-protein kinase N2 (PKN2, Homo sapiens, UniProt Q16513)
Compound,read-out,action,technique,concentration,endpoint,result
Cc1ccc(NC(=O)c2ccnc(C(F)(F)F)c2)cc1-c1cc(OCCO)nc(N2CCOCC2)c1,binding,,,1 µM,remaining binding,89%
Cc1cc(O)c(-c2ccc([C@@H](C)CN(C)C)cc2)c2c1[nH]c(=O)c1sccc12,enzyme activity,inhibitor,,0.1 µM,inhibition,13.8%
CCCCC(=O)Nc1ccc(-c2ccc3ncn(CCC)c(=O)c3c2)cn1,binding,,competition with immobilised ligand,0.5 µM,remaining binding,87%
CN1CCN(C(=O)c2ccc(NC(=O)Nc3ccc(N(C)c4ccnc(Nc5ccc(CS(C)(=O)=O)cc5)n4)cc3)cc2)CC1,binding,,,1 µM,remaining binding,100%
C=CC(=O)N1CCC([C@@H]2CCNc3c(C(N)=O)c(-c4ccc(Oc5ccccc5)cc4)nn32)CC1,enzyme activity,inhibitor,,1 µM,inhibition,24%
CC(C)S(=O)(=O)c1ccc2nccc(Nc3ccc4sc(C5CCCC5)nc4c3)c2c1,enzyme activity,inhibitor,,1 µM,activity vs control,116%
CC#CC(=O)N1CCC[C@H]1c1nc(-c2ccc(C(=O)Nc3ccccn3)cc2)c2c(N)nccn12,enzyme activity,inhibitor,,1 µM,inhibition,0%
C1=C/COCc2cc(ccc2OCCN2CCCC2)Nc2nccc(n2)-c2cccc(c2)COC/1,binding,,,0.1 µM,remaining binding,100%
